# Measured values as given in PubChem BioAssay AID504383 (The Scripps Research Institute Molecular Screening Center, 2011).
# Screen size: about 2,500 compounds; about 1,200 (48%) were called active.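 How the source made its calls: active means mean activation above the low control average plus 3 SD, as set in the primary screen (cut at about 12% in these data); inactive means the rest.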 So high a share suggests a set chosen from earlier hits. This is one part of the list.
# Molecular target: Troponin I, cardiac muscle (Homo sapiens) + Troponin T, cardiac muscle (Homo sapiens) + Troponin C, slow skeletal and cardiac muscles (Homo sapiens) (UniProt P19429+P45379+P63316)
# Experiment: calcium sensitizers of cardiac thin filaments – biochemical, IANBD-TnC fluorescence, triplicate, confirmation (AID 504383);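 further: 0% = DMSO at 0.472 mM calcium and 100% = DMSO at 2.9 mM calcium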
# Settings: IANBD-labeled cardiac RTF, Ca2+ sensitivity fluorescence; at 7.2 µM; active compounds read high; scaled from EC20 to saturating calcium; tested at EC20 calcium, 0.472 mM
# In short: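 material = labelled regulated thin filaments | probe or stimulus = Ca2+ 0.472 mM, EC20 level | dosing = single nominal compound dose of 7.2 µM | schedule = 15 min at 25 °C | signal = fluorescence intensity of labelled filaments | evaluation = fluorescence gain scaled between EC20 and EC100 calcium controls | benchmarks = low control EC20 calcium, high control EC100 calcium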
row,SMILES,activation
1,CSCCC(NC(=O)c1ccccc1Cl)C(=O)N1CCC1 (configuration not stated),3.34% (inactive)
2,CCOC(=O)C1=C(C)N=c2s/c(=C\c3ccc(OCC(=O)O)cc3)c(=O)n2C1c1ccc(Cl)cc1 (configuration not stated),14.5% (active)
3,CC(=O)c1sc2nc(-c3cccs3)cc(C(F)(F)F)c2c1N,-0.48% (inactive)
4,Cc1cc[n+](-c2[nH]c(=O)sc2/C=N/NC([S-])=Nc2ccccc2)cc1C,6.12% (inactive)
5,O=C1NC(c2ccco2)Nc2sc3c(c21)CCN(Cc1ccccc1)C3 (configuration not stated),11.7% (active)
6,Cc1ccccc1S(=O)(=O)Cc1ccc(C(=O)NCCN(C)Cc2ccccc2)o1,28.6% (active)
7,CCOc1cc(/C=C2\NC(=O)NC2=O)cc([N+](=O)[O-])c1O,8.6% (inactive)
8,CCN1C(=O)/C(=C/C=C2/CCCN2C)OC1=S,12.9% (active)
9,CCc1ccc2c(c1)C(NC(C)=O)C(=O)N2CC (configuration not stated),6.29% (inactive)
10,Cc1cc(/C=N/NC(N)=S)c(O)c(/C=N/NC(N)=S)c1,480% (active)
11,CCOC(=O)/C(C#N)=C\C=C1C=CN(C)C=C1,8.19% (inactive)
12,COc1ccc(/C=C2/SC(c3ccc(C)cc3)=NC2=O)cc1OC,34.6% (active)
13,Cn1cccc1/C=C1\CCC/C(=C\c2cccn2C)C1=O,15.9% (active)
14,CC1=C(C#N)C(=O)OC(C)(C)C1,10.4% (inactive)
15,Cc1cn2c(N)c(C=C3C=C(Cl)C(=O)C(Cl)=C3)c(=O)nc2s1,17.6% (active)
16,CCOc1ccc(N2C(=O)CC(SCc3nc4ccccc4[nH]3)C2=O)cc1 (configuration not stated),16.2% (active)
17,O=C1NCCN1c1ncc([N+](=O)[O-])s1,19.6% (active)
18,COc1ccc(OC)c(/C=c2\sc3nc(-c4cccs4)nn3c2=O)c1,9.45% (inactive)
19,O=[N+]([O-])c1ccc(N/N=C\c2ccccc2OCc2ccccc2)cc1,19.2% (active)
20,Cc1cc(C)c2nc(NC(=O)C3CCCO3)sc2c1 (configuration not stated),36.3% (active)
21,N#Cc1c(N)oc(-c2ccccc2)c1-c1ccccc1,23.9% (active)

row,SMILES,activation
1,COc1cccc2c1C(=O)c1c(O)c3c(c(O)c1C2=O)CC(O)(C(=O)CO)CC3OC1CC(N(C)C)C(O)C(C)O1 (configuration not stated),211% (active)
2,COC(=O)c1cc2c(C)c(C)c3ccccn3c-2c1C(=O)OC,5.27% (inactive)
3,S=c1[nH]nc(-c2ccc(Cl)cc2)n1-c1ccc2c(c1)OCCO2,136% (active)
4,N#C/C(=C/c1ccc(N2CCCCC2)o1)C(=O)Nc1ccc2ccccc2c1,171% (active)
5,Cc1cc(C)c(C(N)=O)c(Nc2ccc(F)cc2)n1,1.65% (inactive)
6,CCOC(=O)/C(C#N)=C\c1ccc(N2CCN(C/C=C/c3ccccc3)CC2)cc1,4.67% (inactive)
7,CCC(=O)Nc1ccc2oc(-c3cccnc3)nc2c1,210% (active)
8,Cc1ccc(S(=O)(=O)N2CC(C(=O)O)=CC[C@H]2c2ccc(Cl)cc2)cc1,4.74% (inactive)
9,CC(C)C12CN(C(=O)c3ccccc3[N+](=O)[O-])CC(C(C)C)(CN(C(=O)c3ccccc3[N+](=O)[O-])C1)C2=O,6.99% (inactive)
10,COc1ccc(C)cc1Nc1n[n+](-c2ccccc2)c(-c2cc([N+](=O)[O-])cc(OC)c2O)s1,5.27% (inactive)
11,Cn1cccc1/C=C1/SC(=S)N(CC(=O)O)C1=O,176% (active)
12,CCOc1ccc(NC(=O)/C(C#N)=C/c2ccc(N3CCCC3)c(C)c2)cc1,2.19% (inactive)
13,CCN(CC)c1ccc2cc(-c3nnc(-c4ccccc4)o3)c(=O)oc2c1,232% (active)
14,COc1ccc(Cn2nnc3ccccc32)cc1,8.45% (inactive)
15,COC(=O)c1c(NC(=O)CN2CCN(c3cccc(Cl)c3)CC2)sc(C)c1C,13.4% (active)
16,Cc1cc(=O)oc(C)c1C(=O)Nc1ccc2ncccc2c1,6.03% (inactive)
17,CC(=O)OCCn1c2nc(=O)[nH]c(=O)c-2nc2cc(C)c(C)cc21,1.76% (inactive)
18,CC(C)CCNC(=O)c1ccc2c(SCC(=O)O)c3c(nc2c1)CCC3,35.4% (active)
19,CCOC(=O)c1ccccc1-n1nnnc1C,1.99% (inactive)
20,Cc1ccccc1-n1c(SCc2c(C)noc2C)nnc1-c1cccnc1,13.8% (active)
21,C=CCNc1nc2c(c(=O)[nH]c(=O)n2C)n1CCCc1ccccc1,9.95% (inactive)

row,SMILES,activation
1,Cc1c(Cl)c([N+](=O)[O-])nn1CC(=O)N1CCN(C23CC4CC(CC(C4)C2)C3)CC1,12% (active)
2,Cc1ccccc1C(=O)c1cccn1CC(=O)NCCCN1CC(C)CC(C)C1 (configuration not stated),5.75% (inactive)
3,COc1ccc(-[n+]2c(C)cc(/C=C3\Sc4ccccc4N3C)cc2C)cc1,249% (active)
4,C=CCn1c(SCC(=O)Nc2nccs2)nnc1-c1ccco1,7.96% (inactive)
5,Cc1ccccc1-c1noc(-c2cccs2)n1,24.3% (active)
6,O=C(O)C1CC(O)CN1C(=O)c1ccco1 (configuration not stated),5.9% (inactive)
7,CCN(CC)c1ccc(/C=c2/sc3nnc(-c4ccccc4C)n3c2=O)cc1,12% (active)
8,CC(=O)c1ccc(C(=O)Nc2sc3c(c2C(N)=O)CCN(Cc2ccccc2)C3)cc1,2.38% (inactive)
9,CC(C)(C)OC(=O)[C@H](Cc1ccccc1)NC(=O)c1nc[nH]c1C(=O)NCc1ccccc1,25.1% (active)
10,O=C(Nc1ccc(Br)cc1)C(c1ccccc1)c1ccccc1,3.94% (inactive)
11,Cc1cccc(CN2C(=O)N/C(=C/c3ccc(C)s3)C2=O)c1,8.39% (inactive)
12,COc1ccccc1CNc1cc(C)ccc1C,1250% (active)
13,CCOc1ccc(NC(=O)COC(=O)CCN2C(=O)C3CC=CCC3C2=O)cc1OCC (configuration not stated),8.79% (inactive)
14,CN1c2ccc(C=O)c3c(C=O)ccc(c23)N(C)C1(C)C,1.58% (inactive)
15,O=C(CSc1nnc(-c2ccco2)o1)NC1CCCCC1,6.06% (inactive)
16,C=CCOc1ccc(Br)cc1CNCC,29.4% (active)
17,Cc1cc(S(=O)(=O)Nc2c(C)nn(C)c2C)c(Cl)cc1Cl,10.6% (inactive)
18,CCN(CC)c1ccc2cc(-c3nnc(-c4ccncc4)o3)c(=O)oc2c1,18.1% (active)
19,CCCN1C=CC(=CC=C(C#N)C#N)C=C1,28% (active)
20,Oc1ccc2nnc3c(Br)cnn3c2c1,7.23% (inactive)
